Measurements pooled from the literature.
Compare with care: the assays were run in different laboratories.
Organism: Staphylococcus aureus
Read-out: microbial growth

With CC1=NN(CNc2ccccc2)C(=O)C1=NNn1c(-c2ccccc2)nc2ccccc2c1=O the MIC was 221 µM (broth dilution; 24 h).
With Cc1ccc(NCc2ccc(Oc3ccccn3)cc2)cc1 the MIC was 1.8 µg/mL.
CC(C)Oc1c(NC(=O)c2ccc(NC(=O)[C@H](CC(N)=O)NC(=O)c3ccc(CCNC(=O)c4ccc(C#N)cc4)cc3)cc2)ccc(C(=O)Nc2ccc(C(=O)O)cc2)c1O gave an MIC of greater than 64 µg/mL (ATCC29213).
Clc1ccc(Nc2nnc(Cc3ccncc3)c3ccccc23)cc1 has an MIC of greater than 30 µM (NCTC8325).
With NC[C@@H]1O[C@H](O[C@H]2[C@@H](O)[C@H](O[C@@H]3[C@@H](O)[C@H](N)C[C@H](N)[C@H]3O[C@H]3O[C@H](CN)[C@@H](O)[C@H](O)[C@H]3N)O[C@@H]2CO)[C@H](N)[C@@H](O)[C@@H]1O the MIC was 5 to 10 µg/mL (NEWMAN).
The MIC of Cc1cc(C)n(C(=O)c2ccc(-n3c(C)ccc3C)cc2)n1 is reported as 125 µg/mL (broth dilution; ATCC11632; 18 h).
COC(=O)c1cc(Sc2ccc(NC(=S)Nc3ccc(Cl)c(C(F)(F)F)c3)cc2)ccn1 has an MIC of greater than 100 µM (NCTC8325; 24 h).
The MIC of C/C=C(\C)c1cc(O)c(C)c(OC(=O)c2c(C)c(Cl)c(O)c(Cl)c2O)c1 is reported as 8 µg/mL (broth dilution; 16339).
CNC(=O)c1cc(Oc2ccc(NC(=O)Nc3cc(C(C)(C)C)nn3-c3ccc4ncccc4c3)c(F)c2)ccn1 gave an MIC of greater than 30 µM (NCTC8325).
For CNc1cccc2cc(C(=O)Nc3ccc(C(=O)O)cc3)c(=O)[nH]c12, the MIC was 16 µg/mL (ATCC29213).
The MIC of CC(C)Oc1c(NC(=O)c2ccc(NC(=O)[C@H](CC(N)=O)NC(=O)c3cccc(NC(=O)c4ccc(C#N)cc4)c3)cc2)ccc(C(=O)Nc2ccc(C(=O)O)cc2)c1O is reported as greater than 64 µg/mL (ATCC29213).
CS(=O)(=O)c1cccc(-c2nnc(NC(=O)c3ccc(-c4ccccc4)cc3)o2)c1 gave an MIC of greater than 128 µg/mL.
The MIC of O=[N+]([O-])c1ccc(-c2nc3ccccc3[nH]2)cc1 is reported as 128 µg/mL (broth dilution; ATCC29213 MSSA).
With CCCC(=O)Oc1c(C)c(O)c(C(=O)/C=C/c2ccccc2)c(OC)c1C the MIC was greater than 5000 µg/mL (broth dilution; ATCC25923).
The MIC of CC[C@H](Nc1ncnc2nc[nH]c12)c1nc2cccc(F)c2c(=O)n1-c1ccccc1 is reported as greater than 30 µM (NCTC8325).
With Cc1ccc2nc(-c3cccnc3)[nH]c2c1 the MIC was 64 µg/mL (broth dilution; ATCC29213 MSSA).
O=C(Nc1ccc(C(=O)Nc2ccccc2)cc1)Nc1ccc(Cl)c(C(F)(F)F)c1 gave an MIC of greater than 100 µM (NCTC8325; 24 h).
Cc1cc(Cl)cc2sc(N(CCCn3ccnc3)C(=O)c3ccc[nH]3)nc12 has an MIC of 1.3 µM (ATCC25923).
O=C1NC(=S)N/C1=C\c1c2ccccc2c(-c2ccc(N(c3ccccc3)c3ccccc3)cc2)c2ccccc12 gave an MIC of greater than 1000 µg/mL (broth dilution; ATCC25923).
With C/C=C(\C)c1cc(OC(=O)c2c(O)c(C)c(O)c(Cl)c2/C(C)=C/C)c(C)c(O)c1C(=O)O the MIC was greater than 64 µg/mL (broth dilution; 6917).
Nc1nc(N)c2nc(-c3cccc(O)c3)c(-c3cccc(O)c3)nc2n1 gave an MIC of greater than 30 µM (NCTC8325).
CSc1nc2nnnc(O)c2s1 has an MIC of greater than 128 µg/mL.
